We go through three compounds from ChEMBL document CHEMBL3120107, “Cytotoxic cardiac glycosides and coumarins from Antiaris toxicaria” (2014).

For one experiment, the system named is A549. Briefly: Cytotoxicity against human A549 cells assessed as growth inhibition after 72 hrs by SRB assay. The experiment is classed as functional. To be noted: Homo sapiens, A549, 72 h; read-out: ED50 (the source's name). Put shortly: (§1)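 Sulforhodamine B assay run by NCI-validated procedure. Cells grown at 37 °C under humidified 5% CO2 in RPMI-1640 with 25 mM HEPES, […] (w/v) sodium bicarbonate, 10% (v/v) FBS and 100 μg/mL kanamycin. Compounds came from DMSO stocks, with final DMSO ≤ 1% (v/v). Continuous exposure for 72 h. ED50 (μg/mL, 50% cell-number reduction) interpolated from dose-response data. Triplicate tests. Doxorubicin served as positive control.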

A further experiment deals with KBVIN. Briefly: (§2) Cytotoxicity against human KBVIN cells assessed as growth inhibition after 72 hrs by SRB assay. The experiment is classed as functional. The method in brief: as §1
Another experiment concerns 1A9. The experiment is described as follows: Cytotoxicity against human 1A9 cells assessed as growth inhibition after 72 hrs by SRB assay. The experiment is classed as functional. The settings on record: for EC50: Homo sapiens, 1A9, 72 h, read-out: ED50 (the source's name). The method in brief:
as §1

The test system of another experiment is MCF7. Briefly: Cytotoxicity against human MCF7 cells assessed as growth inhibition after 72 hrs by SRB assay. The experiment is classed as functional. The settings on record: Homo sapiens, MCF7, 72 h; read-out: ED50 (the source's name). Put shortly: as §1
Another experiment has as its system CAKI-1. Briefly: Cytotoxicity against human CAKI-1 cells assessed as growth inhibition after 72 hrs by SRB assay. The experiment is classed as functional. The settings on record: for EC50: Homo sapiens, CAKI-1, 72 h, read-out: ED50 (the source's name). Put shortly:
as §1

Experiment [1] in a line: Cytotoxicity against human […] cells assessed as growth inhibition after 72 hrs by SRB assay. The experiment is classed as functional. The settings on record: Homo sapiens, HCT9, 72 h; read-out: ED50 (the source's name). The method in brief:
as §1

A further experiment deals with SK-MEL-2. The experiment is described as follows: Cytotoxicity against human SK-MEL-2 cells assessed as growth inhibition after 72 hrs by SRB assay. The settings on record: for EC50: Homo sapiens, SK-MEL-2, 72 h, read-out: ED50 (the source's name). The experiment is classed as functional. Put shortly: as §1
In another experiment the test system is PC-3. Briefly: Cytotoxicity against human PC3 cells assessed as growth inhibition after 72 hrs by SRB assay. The experiment is classed as functional. The method in brief:
as §1

The next experiment deals with KB. Briefly: Cytotoxicity against human KB cells assessed as growth inhibition after 72 hrs by SRB assay. The experiment is classed as functional. The settings on record: Homo sapiens, KB, 72 h; read-out: ED50 (the source's name). The method in brief:
as §1

The nature of experiment [2]: Cytotoxicity against human U87MG cells assessed as growth inhibition after 72 hrs by SRB assay. The experiment is classed as functional, U-87MG ATCC. To be noted: Homo sapiens, U-87 MG, 72 h; read-out: ED50 (the source's name). The method in brief: as §1
Experiment [3] in a line: as §2. The experiment is classed as functional. The settings on record: Homo sapiens, KBVIN, 72 h; read-out: ED50 (the source's name). The method in brief: as §1

≈ marks a conversion by molar mass, not a printed value. Calls of active or inactive are those of the source. The calls are words filed in the database; no cut-off is given here. Bounds are passed on as bounds.

On to `COc1c(CC(O)C(C)(C)O)cc2ccc(=O)oc2c1O` (centres undefined), for which the EC50 in the experiment on A549 was 10.8 µg/mL (≈ 36.7 µM); in the experiment with 1A9 it was 1.5 µg/mL (≈ 5.1 µM); with MCF7, > 20 µg/mL; in the experiment with CAKI-1, 1.5 µg/mL (≈ 5.1 µM); in [1] it was 6.7 µg/mL (≈ 22.8 µM); with SK-MEL-2 it was 1.3 µg/mL (≈ 4.42 µM). The “growth inhibition (GI)” value in the experiment with KBVIN was “inactive”.
As for `CC(C)(O)[C@@H]1Cc2cc3ccc(=O)oc3cc2O1` [MARMESIN], the EC50 in the experiment with A549 and in the experiment with MCF7 was > 20 µg/mL throughout. For the same compound, the “growth inhibition (GI)” value in the experiment on KBVIN, in the experiment on 1A9, in the experiment on CAKI-1, with SK-MEL-2 and with PC-3 was “inactive” each time.
Regarding `CO[C@H]1[C@@H](O[C@H]2CC[C@]3(C=O)[C@H]4C[C@@H](O)[C@]5(C)[C@@H](C6=CC(=O)OC6)CC[C@]5(O)[C@@H]4CC[C@]3(O)C2)O[C@H](C)[C@@H](O)[C@@H]1O` [TOXICARIOSIDE B], the EC50 is 0.058 µg/mL (≈ 0.0999 µM) with A549; 0.13 µg/mL (≈ 0.224 µM) in the experiment on KB; 0.13 µg/mL (≈ 0.224 µM) in experiment [2]; 0.14 µg/mL (≈ 0.241 µM) in experiment [3]; 0.063 µg/mL (≈ 0.108 µM) in the experiment on 1A9; 0.092 µg/mL (≈ 0.158 µM) in the experiment on MCF7. The EC50 turned out to be 0.07 µg/mL (≈ 0.121 µM) in the experiment on CAKI-1; 0.11 µg/mL (≈ 0.189 µM) in experiment [1]; 0.12 µg/mL (≈ 0.207 µM) in the experiment on SK-MEL-2; 0.091 µg/mL (≈ 0.157 µM) with PC-3 (Homo sapiens, PC-3, 72 h, read-out: ED50 (the source's name)).
